Measurements from ChEMBL document CHEMBL1148507, “Discovery of a novel, orally active, small molecule gonadotropin-releasing hormone (GnRH) receptor antagonist” (J Med Chem, 2006).
pIC50, pKi: −log10 of the molar value.

Columns and labels:
D(3) dopamine receptor = D(3) dopamine receptor (Homo sapiens, UniProt P35462); experiment: Binding affinity to human D3 receptor
In short: (§1)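 Selectivity panel of 54 assays (ion channels, GPCRs, monoamine transporters) run at Cerep; Ki determined for hits at 10 µM; human isoform where marked.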

[1] = molecular target: 5-hydroxytryptamine receptor 2A (Homo sapiens, UniProt P28223); experiment: Binding affinity to human 5HT2A receptor; in short: as §1
5-hydroxytryptamine receptor 2A, sequence (P28223 whole entry): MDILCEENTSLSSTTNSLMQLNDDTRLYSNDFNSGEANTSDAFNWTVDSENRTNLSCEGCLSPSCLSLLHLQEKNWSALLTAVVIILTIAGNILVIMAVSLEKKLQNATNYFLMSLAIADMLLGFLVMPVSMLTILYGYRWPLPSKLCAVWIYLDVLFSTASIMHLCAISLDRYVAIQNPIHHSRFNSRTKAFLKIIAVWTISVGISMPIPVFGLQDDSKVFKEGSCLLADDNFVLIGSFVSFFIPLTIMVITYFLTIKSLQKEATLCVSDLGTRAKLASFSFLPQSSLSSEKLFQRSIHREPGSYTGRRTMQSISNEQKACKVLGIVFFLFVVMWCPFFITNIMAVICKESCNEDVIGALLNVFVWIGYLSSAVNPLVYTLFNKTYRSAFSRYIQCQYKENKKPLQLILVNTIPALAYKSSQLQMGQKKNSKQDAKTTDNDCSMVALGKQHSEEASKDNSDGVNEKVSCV

Rattus norvegicus [2] = experiment: Suppression of testosterone level to below 0.5 ng/mL castrate level for 12 hrs in po dosed gonad intact Sprague-Dawley rat; format: ADME, organism-based; details: in vivo
In short: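 Single-housed intact male SD rats (300-325 g), jugular cannulated 3 days prior; basal bleed 7:00-7:30 am, then single oral dose 5.0, 25, 50 or 100 mg/kg in 0.5% CMC suspension, n = 6/dose; serial heparinized plasma; testosterone by coated-tube RIA; castrate level <0.5 ng/mL; mean ± SEM.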

[3] = molecular target: Platelet-activating factor receptor (Homo sapiens, UniProt P25105); experiment: Binding affinity to PAF; in short: as §1
[4] = molecular target: 5-hydroxytryptamine receptor 7 (Homo sapiens, UniProt P34969); experiment: Binding affinity to human 5HT7 receptor; in short: as §1
5-hydroxytryptamine receptor 7, sequence (P34969 whole entry): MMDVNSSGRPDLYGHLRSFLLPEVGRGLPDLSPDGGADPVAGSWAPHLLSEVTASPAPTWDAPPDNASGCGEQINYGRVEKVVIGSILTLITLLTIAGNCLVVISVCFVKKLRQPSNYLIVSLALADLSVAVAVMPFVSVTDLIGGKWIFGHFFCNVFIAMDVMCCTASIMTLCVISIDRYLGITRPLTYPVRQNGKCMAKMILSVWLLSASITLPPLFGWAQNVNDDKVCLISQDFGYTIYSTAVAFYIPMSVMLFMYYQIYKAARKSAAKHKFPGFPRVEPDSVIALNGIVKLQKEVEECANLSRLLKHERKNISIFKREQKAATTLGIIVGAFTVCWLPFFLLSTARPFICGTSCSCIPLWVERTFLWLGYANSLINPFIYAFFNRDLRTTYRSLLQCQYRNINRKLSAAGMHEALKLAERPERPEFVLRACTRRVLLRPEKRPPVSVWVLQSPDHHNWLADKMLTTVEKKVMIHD

[5] = molecular target: 5-hydroxytryptamine receptor 2C (Homo sapiens, UniProt P28335); experiment: Binding affinity to human 5HT2C receptor; in short: as §1
5-hydroxytryptamine receptor 2C, sequence (P28335 whole entry): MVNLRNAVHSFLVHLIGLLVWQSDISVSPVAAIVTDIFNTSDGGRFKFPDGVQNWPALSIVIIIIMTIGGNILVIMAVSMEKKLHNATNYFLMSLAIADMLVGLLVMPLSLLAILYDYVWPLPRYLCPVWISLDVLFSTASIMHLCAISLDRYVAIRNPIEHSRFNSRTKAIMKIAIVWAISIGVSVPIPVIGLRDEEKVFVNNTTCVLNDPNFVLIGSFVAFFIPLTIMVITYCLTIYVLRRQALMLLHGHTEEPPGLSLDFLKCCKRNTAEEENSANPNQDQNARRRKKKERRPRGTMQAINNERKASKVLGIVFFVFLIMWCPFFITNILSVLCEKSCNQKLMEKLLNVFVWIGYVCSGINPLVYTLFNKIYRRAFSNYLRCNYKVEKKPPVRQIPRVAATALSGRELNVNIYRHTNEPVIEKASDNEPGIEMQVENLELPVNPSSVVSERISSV

[6] = molecular target: T1, Voltage-gated L-type calcium channel (Homo sapiens, UniProt Q13936+Q13698+Q01668+O60840); experiment: Binding affinity to L type calcium channel; format: protein assay; in short: as §1
[7] = molecular target: Muscarinic acetylcholine receptor M4 (Homo sapiens, UniProt P08173); experiment: Binding affinity to human M4 receptor; in short: as §1
[8] = molecular target: T1, Voltage-gated L-type calcium channel; experiment: Binding affinity to diltiazem site of L type calcium channel; format: protein assay; in short: as §1
[9] = Oral bioavailability in Sprague-Dawley rat at 5 mg/kg, iv and 20 mg/kg, po; format: ADME, organism-based; details: in vivo
In short: (§2)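 Intact male rats with indwelling jugular vein catheters, recovered overnight; single dose 5 mg/kg i.v. (5 mg/mL in 70% PEG400/30% H2O) or 20 mg/kg p.o. (20 mg/mL suspension in 0.5% CMC). Plasma by C18 HPLC, 50-70% ACN gradient in 10 mM ammonium phosphate pH 7, UV 260 nm; noncompartmental parameters; F = AUCp.o./AUCi.v.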

[10] = Clearance in Sprague-Dawley rat at 5 mg/kg, iv or 20 mg/kg, po; format: ADME, organism-based; details: in vivo; in short: as §2
[11] = molecular target: T2, Gonadotropin-releasing hormone receptor (Rattus norvegicus, UniProt P30969); experiment: Binding affinity to rat pituitary GnRH receptor
T2 sequence (P30969 whole entry): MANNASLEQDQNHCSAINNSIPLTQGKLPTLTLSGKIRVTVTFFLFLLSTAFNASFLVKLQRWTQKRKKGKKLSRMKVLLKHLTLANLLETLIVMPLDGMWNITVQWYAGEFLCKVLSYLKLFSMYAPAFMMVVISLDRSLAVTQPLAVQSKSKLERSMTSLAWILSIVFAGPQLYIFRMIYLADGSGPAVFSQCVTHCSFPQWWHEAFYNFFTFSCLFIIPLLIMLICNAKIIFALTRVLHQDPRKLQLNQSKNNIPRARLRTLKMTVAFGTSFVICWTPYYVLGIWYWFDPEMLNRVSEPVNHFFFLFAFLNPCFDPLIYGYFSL

[12] = molecular target: Muscarinic acetylcholine receptor M1 (Homo sapiens, UniProt P11229); experiment: Binding affinity to human M1 receptor; in short: as §1
D(1A) dopamine receptor = D(1A) dopamine receptor (Homo sapiens, UniProt P21728); experiment: Binding affinity to human D1 receptor; in short: as §1
Cytochrome P450 3A4 = Cytochrome P450 3A4 (Homo sapiens, UniProt P08684); experiment: Inhibition of CYP3A4; format: ADME
Cytochrome P450 3A4, sequence (P08684 whole entry): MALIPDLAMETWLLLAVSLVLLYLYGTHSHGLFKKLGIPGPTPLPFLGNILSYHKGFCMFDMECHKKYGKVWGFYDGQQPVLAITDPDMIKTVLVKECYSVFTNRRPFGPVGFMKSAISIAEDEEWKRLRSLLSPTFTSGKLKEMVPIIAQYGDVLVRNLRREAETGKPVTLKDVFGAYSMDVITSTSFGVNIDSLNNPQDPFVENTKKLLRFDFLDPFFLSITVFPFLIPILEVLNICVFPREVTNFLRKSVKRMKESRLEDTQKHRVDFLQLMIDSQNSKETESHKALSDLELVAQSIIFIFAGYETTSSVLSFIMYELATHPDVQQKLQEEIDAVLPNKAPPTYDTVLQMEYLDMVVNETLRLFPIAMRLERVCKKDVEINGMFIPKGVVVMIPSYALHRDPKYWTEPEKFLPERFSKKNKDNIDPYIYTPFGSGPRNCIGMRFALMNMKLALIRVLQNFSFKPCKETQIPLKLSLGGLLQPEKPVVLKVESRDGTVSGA

Substance-P receptor = Substance-P receptor (Homo sapiens, UniProt P25103); experiment: Binding affinity to human NK1 receptor; in short: as §1
Substance-P receptor, sequence (P25103 whole entry): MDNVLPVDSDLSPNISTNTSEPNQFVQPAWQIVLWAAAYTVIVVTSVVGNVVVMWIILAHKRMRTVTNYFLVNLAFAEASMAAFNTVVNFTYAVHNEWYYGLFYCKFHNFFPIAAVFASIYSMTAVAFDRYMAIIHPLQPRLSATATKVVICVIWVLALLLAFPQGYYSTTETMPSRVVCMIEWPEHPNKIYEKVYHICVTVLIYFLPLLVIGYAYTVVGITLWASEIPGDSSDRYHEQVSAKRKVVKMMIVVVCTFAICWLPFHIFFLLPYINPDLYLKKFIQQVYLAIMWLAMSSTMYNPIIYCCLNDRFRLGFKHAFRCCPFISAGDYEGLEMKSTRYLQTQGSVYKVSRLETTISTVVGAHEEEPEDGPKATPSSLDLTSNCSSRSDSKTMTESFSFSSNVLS

[13] = molecular target: Sodium-dependent dopamine transporter (Homo sapiens, UniProt Q01959); experiment: Binding affinity to human DA transporter; in short: as §1
Sodium-dependent dopamine transporter, sequence (Q01959 whole entry): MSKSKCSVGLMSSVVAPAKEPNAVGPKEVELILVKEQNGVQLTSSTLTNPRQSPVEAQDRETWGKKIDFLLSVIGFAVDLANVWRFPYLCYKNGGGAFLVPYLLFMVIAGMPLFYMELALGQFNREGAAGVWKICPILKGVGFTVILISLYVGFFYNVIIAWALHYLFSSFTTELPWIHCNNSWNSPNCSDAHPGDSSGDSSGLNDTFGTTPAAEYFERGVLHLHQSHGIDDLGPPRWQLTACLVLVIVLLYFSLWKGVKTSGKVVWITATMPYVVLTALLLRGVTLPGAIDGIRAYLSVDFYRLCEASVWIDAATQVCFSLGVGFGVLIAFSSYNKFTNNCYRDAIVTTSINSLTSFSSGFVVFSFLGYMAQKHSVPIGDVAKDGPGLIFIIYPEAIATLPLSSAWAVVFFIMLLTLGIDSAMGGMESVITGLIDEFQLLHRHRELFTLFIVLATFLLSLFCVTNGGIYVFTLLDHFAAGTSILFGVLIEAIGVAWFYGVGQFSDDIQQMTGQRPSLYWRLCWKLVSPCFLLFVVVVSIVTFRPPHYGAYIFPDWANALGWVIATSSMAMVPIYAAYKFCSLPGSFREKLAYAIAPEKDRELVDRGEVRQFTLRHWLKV

[14] = molecular target: Type-1 angiotensin II receptor (Homo sapiens, UniProt P30556); experiment: Binding affinity to human AT1 receptor; in short: as §1
Type-1 angiotensin II receptor, sequence (P30556 whole entry): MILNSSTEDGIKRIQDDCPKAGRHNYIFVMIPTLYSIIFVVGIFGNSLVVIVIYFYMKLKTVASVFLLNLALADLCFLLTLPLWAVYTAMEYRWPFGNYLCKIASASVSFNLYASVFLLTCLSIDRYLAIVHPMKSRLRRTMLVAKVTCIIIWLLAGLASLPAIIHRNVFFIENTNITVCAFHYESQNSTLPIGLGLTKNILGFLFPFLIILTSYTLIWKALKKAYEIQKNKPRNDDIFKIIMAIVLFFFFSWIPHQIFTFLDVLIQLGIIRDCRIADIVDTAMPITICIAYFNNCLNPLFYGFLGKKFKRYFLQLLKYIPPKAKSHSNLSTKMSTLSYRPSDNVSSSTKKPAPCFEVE

Adenosine receptor A3 = Adenosine receptor A3 (Homo sapiens, UniProt P0DMS8); experiment: Binding affinity to human A3 receptor; in short: as §1
Adenosine receptor A3, sequence (P0DMS8 whole entry): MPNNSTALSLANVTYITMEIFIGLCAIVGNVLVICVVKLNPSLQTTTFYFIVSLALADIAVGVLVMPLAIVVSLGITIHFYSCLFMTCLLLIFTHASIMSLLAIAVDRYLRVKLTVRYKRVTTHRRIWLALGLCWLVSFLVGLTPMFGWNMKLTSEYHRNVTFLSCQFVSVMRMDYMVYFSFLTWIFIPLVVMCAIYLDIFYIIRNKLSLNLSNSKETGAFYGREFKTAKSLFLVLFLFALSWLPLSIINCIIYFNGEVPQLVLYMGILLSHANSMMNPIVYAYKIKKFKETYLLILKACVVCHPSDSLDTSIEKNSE

Cytochrome P450 2C19 = Cytochrome P450 2C19 (Homo sapiens, UniProt P33261); experiment: Inhibition of CYP2C19; format: ADME
[15] = Volume of distribution in Sprague-Dawley rat at 5 mg/kg, iv or 20 mg/kg, po; format: ADME, organism-based; details: in vivo, read-out: Vdss; in short: as §2
Histamine H2 receptor = Histamine H2 receptor (Homo sapiens, UniProt P25021); experiment: Binding affinity to H2 receptor; in short: as §1
[16] = molecular target: T2, Gonadotropin-releasing hormone receptor; experiment: Antagonist activity at rat pituitary GnRH receptor assessed as inhibition of GnRH-stimulated inositol phosphate accumulation; format: functional; details: in the assay text read “recombinant rat” for “rat pituitary”
In short: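 Rat receptor functional assay run against 100 nM GnRH; total inositol phosphate accumulation measured; IC50 with Hill coefficient derived.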

[17] = molecular target: T1, Voltage-gated L-type calcium channel; experiment: Binding affinity to DHP site of L type calcium channel; format: protein assay; in short: as §1
Rattus norvegicus [18] = experiment: Suppression of luteinizing hormone levels to below 0.12 mIU/mL in po dosed castrated Sprague-Dawley rat; format: ADME, organism-based; details: in vivo
In short: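 Male SD rats (200-225 g) castrated under halothane, 14 days recovery, jugular cannulated; basal bleed then single oral dose 5.0, 20, 50 or 100 mg/kg in 0.5% CMC, n = 6/dose; serial plasma LH by coated-tube RIA, detection limit 0.12 mIU/mL; mean ± SEM.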

[19] = molecular target: Sodium-dependent noradrenaline transporter (Homo sapiens, UniProt P23975); experiment: Binding affinity to human NE transporter; in short: as §1
Cytochrome P450 1A2 = Cytochrome P450 1A2 (Homo sapiens, UniProt P05177); experiment: Inhibition of CYP1A2; format: ADME
[20] = Inhibition KCl-stimulated calcium channel activity
[21] = molecular target: Sodium-dependent serotonin transporter (Homo sapiens, UniProt P31645); experiment: Binding affinity to human 5HT transporter; in short: as §1
Sodium-dependent serotonin transporter, sequence (P31645 whole entry): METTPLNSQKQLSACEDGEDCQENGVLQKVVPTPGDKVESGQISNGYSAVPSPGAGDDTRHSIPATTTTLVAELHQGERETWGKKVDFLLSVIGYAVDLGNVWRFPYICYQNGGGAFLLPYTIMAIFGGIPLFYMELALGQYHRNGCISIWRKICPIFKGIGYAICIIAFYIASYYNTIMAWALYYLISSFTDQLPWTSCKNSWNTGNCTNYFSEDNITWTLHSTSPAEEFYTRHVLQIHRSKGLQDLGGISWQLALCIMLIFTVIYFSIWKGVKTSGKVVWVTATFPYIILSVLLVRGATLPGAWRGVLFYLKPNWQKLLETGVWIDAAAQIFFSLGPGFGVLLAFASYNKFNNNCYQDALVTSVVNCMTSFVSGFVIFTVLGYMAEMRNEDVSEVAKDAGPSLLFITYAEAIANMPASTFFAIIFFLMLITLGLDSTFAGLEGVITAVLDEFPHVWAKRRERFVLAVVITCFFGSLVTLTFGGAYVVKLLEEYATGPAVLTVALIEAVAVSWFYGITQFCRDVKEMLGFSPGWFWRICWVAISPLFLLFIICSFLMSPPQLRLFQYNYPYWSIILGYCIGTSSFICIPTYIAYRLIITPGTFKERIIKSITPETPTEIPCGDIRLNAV

Cytochrome P450 2C9 = Cytochrome P450 2C9 (Homo sapiens, UniProt P11712); experiment: Inhibition of CYP2C9; format: ADME
[22] = Half life in Sprague-Dawley rat at 5 mg/kg, iv or 20 mg/kg, po; format: ADME, organism-based; details: in vivo; in short: as §2
Cytochrome P450 2D6 = Cytochrome P450 2D6 (Homo sapiens, UniProt P10635); experiment: Inhibition of CYP2D6; format: ADME
D(4) dopamine receptor = D(4) dopamine receptor (Homo sapiens, UniProt P21917); experiment: Binding affinity to human D4.4 receptor; in short: as §1
[23] = molecular target: Kappa-type opioid receptor (Homo sapiens, UniProt P41145); experiment: Binding affinity to kappa opiate receptor; in short: as §1
Kappa-type opioid receptor, sequence (P41145 whole entry): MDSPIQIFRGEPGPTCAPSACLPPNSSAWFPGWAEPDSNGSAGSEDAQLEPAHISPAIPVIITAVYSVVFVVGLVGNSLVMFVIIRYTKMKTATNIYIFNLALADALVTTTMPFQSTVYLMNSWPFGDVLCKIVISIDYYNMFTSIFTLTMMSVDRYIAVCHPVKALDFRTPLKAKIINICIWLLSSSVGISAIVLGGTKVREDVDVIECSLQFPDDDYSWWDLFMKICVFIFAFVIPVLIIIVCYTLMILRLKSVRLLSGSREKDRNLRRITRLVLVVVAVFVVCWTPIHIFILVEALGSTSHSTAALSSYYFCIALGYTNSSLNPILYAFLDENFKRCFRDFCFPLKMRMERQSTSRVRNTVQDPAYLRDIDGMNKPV

Mu-type opioid receptor = Mu-type opioid receptor (Homo sapiens, UniProt P35372); experiment: Binding affinity to human mu opiate receptor; in short: as §1

pKi (D(3) dopamine receptor): 5.93
pKi [1]: 6.23
Activity (Rattus norvegicus [2]): Dose-dependent effect
pKi [3]: 5.97
pKi [4]: 5.76
pKi [5]: 6.02
Ki [6]: 145 nM
pKi [7]: 5.43
pKi [8]: 6.43
bioavailability [9]: 26%
clearance [10]: 5.5 mL/min/kg
pKi [11]: 9.40
pKi [12]: 5.39
pKi (D(1A) dopamine receptor): 5.79
pIC50 (Cytochrome P450 3A4): < 4.52
pKi (Substance-P receptor): 5.90
pKi [13]: 5.74
pKi [14]: 5.43
pKi (Adenosine receptor A3): 6.20
pIC50 (Cytochrome P450 2C19): < 4.52
Vd [15]: 1.1 L/kg
pKi (Histamine H2 receptor): 5.91
pIC50 [16]: 8.06
pKi [17]: 6.84
Activity (Rattus norvegicus [18]): Dose-dependent effect
pKi [19]: 5.29
pIC50 (Cytochrome P450 1A2): < 4.52
pIC50 [20]: 5.20
pKi [21]: 5.84
pIC50 (Cytochrome P450 2C9): 5.52
half-life [22]: 5.1 h
pIC50 (Cytochrome P450 2D6): < 4.52
pKi (D(4) dopamine receptor): 5.60
pKi [23]: 5.71
pKi (Mu-type opioid receptor): 5.85
SMILES: COc1nc(NCCCN2CCOCC2)nc(OC)c1NC(=O)c1ccc(Oc2cc3c(cc2C)CCC3(C)C)o1
